Reference: ChEMBL document CHEMBL5252557

How the values were obtained:
[1] = target: Angiotensin-converting enzyme 2 (Homo sapiens, UniProt Q9BYF1); assay: Inhibition of his-tagged SARS-COV2 S-RBD binding to C-terminal Fc-tagged human ACE2 expressed in HEK293 cells incubated for 2 hrs by Alphascreen assay; type: cell-based
Outline: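 ACE2-Fc (2 nM) with His-tagged spike RBD, Wuhan variant (5 nM), plus protein A acceptor and nickel chelate donor beads (5 μg/mL each), in 20 mM Tris pH 7.4, 150 mM KCl, 0.05% CHAPS. Compounds added from 100× DMSO dilutions, in duplicate. 2 h at room temperature, then luminescence read. 100% = signal without RBD; 0% = both proteins plus DMSO.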

[2] = target: Programmed cell death protein 1/Programmed cell death 1 ligand 1 (Homo sapiens, UniProt Q15116+Q9NZQ7); assay: Inhibition of C-terminal his tagged human PD-1/human Fc tagged PDL-1 interaction expressed in HEK293 cells incubated for 2 hrs AlphaScreen assay; type: cell-based
Homo sapiens = organism: Homo sapiens; assay: Selectivity index, ratio of IC50 for his tagged human PD-1/human Fc tagged PDL-1 interaction to IC50 for his-tagged FC tagged SARS-COV2 S-RBD binding to ACE2 (unknown origin)

Chain of Angiotensin-converting enzyme 2 (Q9BYF1 whole entry): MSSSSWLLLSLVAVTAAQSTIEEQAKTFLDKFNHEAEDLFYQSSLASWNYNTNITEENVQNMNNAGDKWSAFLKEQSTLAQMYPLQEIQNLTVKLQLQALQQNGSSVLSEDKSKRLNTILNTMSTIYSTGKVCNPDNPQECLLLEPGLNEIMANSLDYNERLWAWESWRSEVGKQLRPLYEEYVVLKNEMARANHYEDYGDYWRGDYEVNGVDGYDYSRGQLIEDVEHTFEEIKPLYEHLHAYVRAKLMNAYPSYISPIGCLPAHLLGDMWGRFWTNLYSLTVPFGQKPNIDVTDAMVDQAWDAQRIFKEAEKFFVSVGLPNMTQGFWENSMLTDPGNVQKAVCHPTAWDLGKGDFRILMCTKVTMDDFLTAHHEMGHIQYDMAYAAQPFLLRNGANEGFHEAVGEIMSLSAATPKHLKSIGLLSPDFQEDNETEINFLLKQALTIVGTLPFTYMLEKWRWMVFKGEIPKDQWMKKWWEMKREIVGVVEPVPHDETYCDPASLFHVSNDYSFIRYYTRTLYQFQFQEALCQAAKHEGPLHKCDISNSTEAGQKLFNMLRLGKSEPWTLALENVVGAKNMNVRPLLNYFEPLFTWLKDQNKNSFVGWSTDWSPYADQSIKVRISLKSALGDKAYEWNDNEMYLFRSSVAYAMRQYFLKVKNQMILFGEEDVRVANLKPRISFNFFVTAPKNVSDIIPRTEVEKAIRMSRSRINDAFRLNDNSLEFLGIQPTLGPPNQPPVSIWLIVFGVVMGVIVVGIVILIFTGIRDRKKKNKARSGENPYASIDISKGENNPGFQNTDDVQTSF
Chain of Programmed cell death protein 1/Programmed cell death 1 ligand 1 (Q15116 whole entry): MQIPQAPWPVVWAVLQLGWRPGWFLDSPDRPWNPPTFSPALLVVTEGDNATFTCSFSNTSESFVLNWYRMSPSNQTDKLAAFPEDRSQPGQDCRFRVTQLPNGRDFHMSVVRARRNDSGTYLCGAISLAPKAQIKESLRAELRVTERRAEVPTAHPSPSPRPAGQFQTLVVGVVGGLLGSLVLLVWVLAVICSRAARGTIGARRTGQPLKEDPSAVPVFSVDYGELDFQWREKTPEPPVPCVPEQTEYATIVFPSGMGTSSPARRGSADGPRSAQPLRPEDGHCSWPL
Chain of Programmed cell death protein 1/Programmed cell death 1 ligand 1 (Q9NZQ7 whole entry): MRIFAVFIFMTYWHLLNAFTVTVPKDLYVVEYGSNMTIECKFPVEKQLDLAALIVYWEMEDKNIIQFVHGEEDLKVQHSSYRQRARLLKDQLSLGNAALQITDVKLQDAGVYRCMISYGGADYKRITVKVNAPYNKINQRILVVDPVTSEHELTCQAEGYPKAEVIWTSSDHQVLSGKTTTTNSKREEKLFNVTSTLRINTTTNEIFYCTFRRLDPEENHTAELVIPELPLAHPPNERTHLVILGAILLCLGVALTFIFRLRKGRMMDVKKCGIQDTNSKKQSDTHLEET

Compound	IC50 [1]	IC50 [2]	Ratio IC50 (Homo sapiens)
Oc1ccc([C@@H]2c3c(O)cc(O)cc3[C@@H]3c4c(cc(O)cc4[C@H]2[C@@H]2c4cc(O)cc5c4[C@@H](c4cc(O)cc(O)c4[C@H]2c2ccc(O)cc2)[C@H](c2ccc(O)cc2)O5)O[C@H]3c2ccc(O)cc2)cc1	0.25 µM		
COc1cc(OC(C)=O)c(-c2c(OC(C)=O)cc(OC)c3c2C=C[C@@](C)(CCC2=C(C)CCCC2(C)C)O3)c2c1O[C@](C)(CCC1=C(C)CCCC1(C)C)C=C2	65 µM	> 50 µM	
COc1cc(OC(C)=O)c(-c2c(OC(C)=O)cc(OC)c3c2C=C[C@](C)(CCC2=C(C)CCCC2(C)C)O3)c2c1O[C@](C)(CCC1=C(C)CCCC1(C)C)C=C2	7.3 µM	37 µM	5
COc1cc(O)c(-c2c(O)cc(OC)c3c2C=C[C@](C)(CCC2=C(C)CCCC2(C)C)O3)c2c1O[C@](C)(CCC1=C(C)CCCC1(C)C)C=C2	1 µM	6 µM	5.9
COc1cc(OC(C)=O)cc2c1OC(C)(CCC1=C(C)CCCC1(C)C)C=C2 (configuration not stated)	63 µM	66 µM	1
